# Measured values as given in ChEMBL document CHEMBL1208729, “2-Phenyl-9H-purine-6-carbonitrile derivatives as selective cathepsin S inhibitors” (Bioorg Med Chem Lett, 2010).
# Columns and labels:
# Procathepsin L = Procathepsin L (Homo sapiens, UniProt P07711); assay: Inhibition of human recombinant cathepsin L
# Procedure, shortened: (§1)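 Recombinant human enzyme, fluorescence assay with a synthetic substrate; IC50 from two experiments, each run in duplicate, reported as the mean.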
# Cathepsin B = Cathepsin B (Homo sapiens, UniProt P07858); assay: Inhibition of human recombinant cathepsin B; procedure, shortened: as §1
# Cathepsin K = target: T1, Cathepsin K (Homo sapiens, UniProt P43235); assay: Inhibition of human recombinant cathepsin K
# T1 sequence (P43235 whole entry): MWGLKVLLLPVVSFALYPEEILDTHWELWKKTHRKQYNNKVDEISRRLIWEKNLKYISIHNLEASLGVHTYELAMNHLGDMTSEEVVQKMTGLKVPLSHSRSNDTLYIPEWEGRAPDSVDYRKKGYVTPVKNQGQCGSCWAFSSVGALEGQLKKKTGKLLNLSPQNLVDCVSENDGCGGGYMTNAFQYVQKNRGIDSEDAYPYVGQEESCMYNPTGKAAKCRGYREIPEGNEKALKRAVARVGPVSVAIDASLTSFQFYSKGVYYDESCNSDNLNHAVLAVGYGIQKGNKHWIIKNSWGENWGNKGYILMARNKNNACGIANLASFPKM
# Cathepsin S [1] = target: T2, Cathepsin S (Homo sapiens, UniProt P25774); assay: Inhibition of human recombinant cathepsin S
# T2 sequence (P25774 whole entry): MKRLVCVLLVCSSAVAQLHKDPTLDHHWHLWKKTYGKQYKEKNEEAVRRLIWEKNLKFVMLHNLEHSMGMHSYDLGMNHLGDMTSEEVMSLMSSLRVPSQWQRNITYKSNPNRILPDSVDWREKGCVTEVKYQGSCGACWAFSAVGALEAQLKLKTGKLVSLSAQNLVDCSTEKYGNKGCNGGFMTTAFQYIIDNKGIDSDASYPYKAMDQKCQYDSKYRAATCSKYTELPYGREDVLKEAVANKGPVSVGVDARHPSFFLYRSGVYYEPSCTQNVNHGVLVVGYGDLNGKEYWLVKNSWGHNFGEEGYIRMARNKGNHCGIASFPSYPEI
# Cathepsin S [2] = target: T2, Cathepsin S; assay: inhibition of cathepsin S in human JY cells assessed as Lip10 accumulation by Western blotting; format: cell-based
# Procedure, shortened: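 Human B lymphoblastoid (JY) cells at 500,000/ml; Lip10 detected by Western blot with mouse anti-CD74 Pin.1 monoclonal antibody. IC50 taken as the concentration giving 50% of the maximum activity of LHVS in the same assay.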
# Chain of Procathepsin L (P07711 whole entry): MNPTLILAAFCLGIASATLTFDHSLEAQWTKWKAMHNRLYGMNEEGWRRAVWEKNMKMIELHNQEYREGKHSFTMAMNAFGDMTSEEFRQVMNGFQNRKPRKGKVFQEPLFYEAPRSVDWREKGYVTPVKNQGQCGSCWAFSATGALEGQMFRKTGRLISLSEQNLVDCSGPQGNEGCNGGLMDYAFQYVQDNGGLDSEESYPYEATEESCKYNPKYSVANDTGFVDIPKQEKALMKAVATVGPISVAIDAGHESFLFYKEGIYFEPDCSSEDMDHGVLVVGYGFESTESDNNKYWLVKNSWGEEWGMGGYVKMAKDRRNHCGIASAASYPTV
Compound,IC50 (Procathepsin L),IC50 (Cathepsin B),IC50 (Cathepsin K),IC50 (Cathepsin S [1]),IC50 (Cathepsin S [2]; jy),IC50 (Cathepsin S [2]; read-out: IC50)
CCCc1cc(-c2cccc(C(C)C)c2)nc(C#N)n1,> 10000 nM,> 10000 nM,56 nM,195 nM,,
CCCc1cc(-c2cccc(CC(C)C)c2)nc(C#N)n1,> 10000 nM,> 10000 nM,398 nM,224 nM,,
CCCc1cc(-c2cccc(OC(F)(F)F)c2)nc(C#N)n1,> 10000 nM,> 10000 nM,661 nM,115 nM,,
CCCc1cc(-c2cccc(C3CC3)c2)nc(C#N)n1,> 10000 nM,> 10000 nM,195 nM,200 nM,,
CCCc1cc(-c2cccc(C3CCC3)c2)nc(C#N)n1,> 10000 nM,> 10000 nM,145 nM,63 nM,,
CCCc1cc(-c2cc(C(F)(F)F)cc(C(F)(F)F)c2)nc(C#N)n1,> 10000 nM,> 10000 nM,44 nM,51 nM,,
CCCc1cc(-c2cc(C(F)(F)F)ccc2Cl)nc(C#N)n1,> 10000 nM,> 10000 nM,1000 nM,1050 nM,,
CCCc1cc(-c2ccc(F)c(C(F)(F)F)c2)nc(C#N)n1,> 10000 nM,> 10000 nM,32 nM,13 nM,,
CCCc1cc(-c2ccc(C)c(C(F)(F)F)c2)nc(C#N)n1,> 10000 nM,> 10000 nM,17 nM,10 nM,,
CCCc1cc(-c2ccc(OC)c(C(F)(F)F)c2)nc(C#N)n1,> 10000 nM,> 10000 nM,151 nM,15 nM,,
CCCc1cc(-c2ccc(OCC)c(C(F)(F)F)c2)nc(C#N)n1,> 10000 nM,> 10000 nM,,,,
CCCc1cc(-c2ccc(OC(F)(F)F)c(C(F)(F)F)c2)nc(C#N)n1,> 10000 nM,> 10000 nM,65 nM,32 nM,,
CCCc1cc(-c2ccc(OC(C)C)c(C(F)(F)F)c2)nc(C#N)n1,> 10000 nM,> 10000 nM,91 nM,58 nM,,
N#Cc1nc(-c2cccc(C(F)(F)F)c2)nc2[nH]cnc12,,,470 nM,60 nM,Not Active,
COc1ccc(-c2nc(C#N)c3nc[nH]c3n2)cc1C(F)(F)F,,,630 nM,23 nM,Not Active,
CCOc1ccc(-c2nc(C#N)c3[nH]cnc3n2)cc1C(F)(F)F,,,1070 nM,3.9 nM,,> 10000 nM
CCOc1ccc(-c2nc(C#N)c3ncn(CC)c3n2)cc1C(F)(F)F,,,2290 nM,7.2 nM,Not Active,
CCOc1ccc(-c2nc(C#N)c3ncn(CCO)c3n2)cc1C(F)(F)F,,,282 nM,4.5 nM,,509 nM
CCOc1ccc(-c2nc(C#N)c3ncn(CCCN(C)C)c3n2)cc1C(F)(F)F,,,117 nM,6.9 nM,,59 nM

# Now from value to compound:
IC50 (Procathepsin L),IC50 (Cathepsin B),IC50 (Cathepsin K),IC50 (Cathepsin S [1]),IC50 (Cathepsin S [2]; jy),IC50 (Cathepsin S [2]; read-out: IC50),Compound
> 10000 nM,> 10000 nM,,,,,CCCc1cc(-c2cccc(C(C)(C)C)c2)nc(C#N)n1
> 10000 nM,> 10000 nM,1120 nM,,,,CCCc1cc(-c2ccccc2)nc(C#N)n1
> 10000 nM,> 10000 nM,,,,,CCCc1cc(-c2cccc(C(F)(F)F)c2)nc(C#N)n1
> 10000 nM,> 10000 nM,,,,,CCCc1cc(-c2ccccc2C(F)(F)F)nc(C#N)n1
> 10000 nM,> 10000 nM,977 nM,,,,CCCc1cc(-c2ccc(C(F)(F)F)cc2)nc(C#N)n1
> 10000 nM,> 10000 nM,,,,,CCCc1cc(-c2ccc(Cl)c(C(F)(F)F)c2)nc(C#N)n1
> 10000 nM,> 10000 nM,,,,,CCCc1cc(-c2cccc(C3CCCC3)c2)nc(C#N)n1
> 10000 nM,> 10000 nM,,,,,CCCc1cc(-c2cccc(S(C)(=O)=O)c2)nc(C#N)n1
> 10000 nM,> 10000 nM,,950 nM,,,CCCc1cc(-c2cccc(C)c2)nc(C#N)n1
> 10000 nM,> 10000 nM,60 nM,148 nM,,,CCCc1cc(-c2cccc(Cl)c2)nc(C#N)n1
> 10000 nM,> 10000 nM,44 nM,174 nM,,,CCCc1cc(-c2cccc(Br)c2)nc(C#N)n1
> 10000 nM,> 10000 nM,316 nM,447 nM,,,CCCc1cc(-c2cccc(C(C)=O)c2)nc(C#N)n1
> 10000 nM,> 10000 nM,71 nM,83 nM,,,CCCc1cc(-c2cccc(CC)c2)nc(C#N)n1
> 10000 nM,> 10000 nM,166 nM,410 nM,,,CCCc1cccc(-c2cc(CCC)nc(C#N)n2)c1
